Compounds with a hit are over-represented: about 2.5% of the library has one in this group of screens.
E-selectin induc = E-selectin induction in HUVECs, primary screen, imaging, HUVEC, immunofluorescence imaging, single point. P16581. normalized: neutral wells 0, TNF-alpha wells 100. activation, % at 7.58 µM. actives 0.37% (n = 260,000);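 active = mean E-selectin-positive cell signal at least 10% of the positive control, reached in at least 60% of replicates, without over 20% cell loss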
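System: HUVEC / Compound: single concentration / Signal: immunofluorescence imaging / Read-out: percent E-selectin-positive cells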
SIRT5 inh = SIRT5 desuccinylase inhibitors, primary screen, biochemical, fluorescence imaging, single point, set 5; NAD-dependent protein deacylase sirtuin-5, mitochondrial (Homo sapiens), Q9NXA8; Purified SirT5, succinyl-peptide AMC, trypsin-coupled fluorescence; inhibition, % at 15 µM; actives 1.1% (n = 330,000); AID 652115, 2013; in the data active = inhibition above about 15%
Target sequence (Q9NXA8 whole entry, looked up): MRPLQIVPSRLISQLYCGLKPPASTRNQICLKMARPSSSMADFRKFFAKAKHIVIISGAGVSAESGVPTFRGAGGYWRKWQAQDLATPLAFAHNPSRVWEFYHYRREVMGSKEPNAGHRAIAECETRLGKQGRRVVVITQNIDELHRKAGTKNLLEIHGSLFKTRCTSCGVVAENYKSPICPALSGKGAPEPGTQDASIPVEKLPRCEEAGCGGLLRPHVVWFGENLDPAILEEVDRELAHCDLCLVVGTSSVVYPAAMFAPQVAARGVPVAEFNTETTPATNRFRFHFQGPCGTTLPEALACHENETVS
PglD inh = C. jejuni PglD acetyltransferase inhibitors, primary screen, biochemical, DTNB colorimetric, single point; UDP-N-acetylbacillosamine N-acetyltransferase PglD (Campylobacter jejuni); purified PglD enzyme, DTNB colorimetric CoA detection; inhibition, % at 12.5 µM; actives 0.098% (n = 360,000); AID 602405, 2012; in the data active = inhibition above about 16%, passing the limit was not always enough
DENV2 CPE rescue = inhibitors of DENV2 cytopathic effect, primary screen, cell-based, plate reader, single concentration; actives 1.7% (n = 350,000); DENV2-infected cells, cytopathic effect rescue; CPE inhibition, % at 9.99 µM; in the data active = CPE inhibition above about 20%, passing the limit was not always enough; tested in BHK-21 cells
ERAP1 HTS inh = human ERAP1 aminopeptidase inhibitors, primary screen, biochemical, single point, plate reader. inhibition, % at 10.7 µM. recombinant ERAP1, Leu-AMC fluorescence, 60 min. actives 0.15% (n = 340,000). Endoplasmic reticulum aminopeptidase 1 (Homo sapiens), Q9NZ08. AID 652197, 2013;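 active = mean replicate inhibition of at least 30%, or all replicates individually reaching that 30% level; inactive = mean below 30% and not every replicate reaching it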
Of the large screens only hits and unclear results are named; the others gave an inactive call.

Cc1[nH]c2ccccc2c1CC(=O)Nc1ccc(N(C)c2cccnc2)c(-c2cccc(Cl)c2)c1	DENV2 CPE rescue 43 (no result: SIRT5 inh, PglD inh)
CCC(=O)N1C[C@H]2[C@@H](c3ccccc31)[C@H](CO)N2Cc1cc(F)ccc1F	SIRT5 inh 16
CC(C)C#Cc1ccc([C@@H]2[C@@H](C#N)N(C(=O)c3ccccn3)[C@@H]2CO)cc1	none
Cc1ccc(SCCC(=O)NC2CC2)cc1	SIRT5 inh 16 (no result: PglD inh)
C[C@@H]1CN([C@H](C)CO)C(=O)c2cccc(NC(=O)c3ccncc3)c2O[C@H]1CN(C)S(C)(=O)=O	SIRT5 inh 35.7 (no result: E-selectin induc)
COC(=O)[C@H]1[C@H](CO)[C@H]2Cn3c(ccc(-c4ccncc4)c3=O)[C@H]2N1CC1CCCCC1	none
CCCC#Cc1ccc([C@@H]2[C@@H](CO)N3CCCCN(S(=O)(=O)Cc4ccccc4)C[C@@H]23)cc1	none
Cc1ccc(S(=O)(=O)N[C@H](C(=O)OCn2nnc3ccccc3c2=O)C(C)C)cc1	none (no result: E-selectin induc, SIRT5 inh, DENV2 CPE rescue, ERAP1 HTS inh)
CN1CCN(C(=O)c2cc(Cl)cc(Cl)c2)CC1	none
CN1C(=O)c2cc(NC(=O)c3cccc(F)c3)ccc2OC[C@H]2O[C@H](CC(=O)N3CCc4ccccc4C3)CC[C@@H]21	DENV2 CPE rescue 78
CCCCN1C(=O)C(CC(=O)NCC2CCCCC2)CC(C(=O)N(CC)CC)=C1C (stereo unspecified)	SIRT5 inh 17.0
O=C(O)[C@]1(S(=O)(=O)c2ccccc2)C[C@@H]2ON=C(c3cccc(Br)c3)[C@@H]2C1	DENV2 CPE rescue 25 (no result: E-selectin induc)
COc1ccc(CNC(=O)O[C@@H]2C[C@H]3C(=O)N(c4ccccc4)C(=O)[C@H]3[C@@]3(CN(S(=O)(=O)c4ccc(C)cc4)C[C@H]3C)[C@@H]2O)cc1OC	none
CC1(C(=O)NS(=O)(=O)Cc2ccccc2)CCN1C(=O)C/C=C/c1ccccc1 (stereo unspecified)	none
CO[C@H]1CN(C)C(=O)c2cc(NC(C)=O)ccc2OC[C@@H](C)N(S(=O)(=O)c2cn(C)cn2)C[C@@H]1C	none
C[C@H](CO)N1C[C@H](C)[C@H](CN(C)C(=O)Nc2ccccc2)Oc2ccc(NC(=O)CCCCCC(=O)Nc3ccccc3N)cc2C1=O	DENV2 CPE rescue 52 (no result: PglD inh)
O=C(CN1CCOCC1)N1CC[C@@H]2[C@H](CO)Nc3ccc(-c4ccccc4F)cc3[C@@H]21	none (no result: SIRT5 inh, ERAP1 HTS inh)
C[C@@H]1CCCCO[C@@H](CN(C)CC2CCCCC2)[C@@H](C)CN([C@H](C)CO)C(=O)c2cc(NC(=O)CCC(F)(F)F)ccc2O1	DENV2 CPE rescue 63.1 (no result: SIRT5 inh, ERAP1 HTS inh)
CC(C)NC(=O)Nc1ccc2c(c1)C(=O)N([C@H](C)CO)C[C@@H](C)[C@H](CN(C)Cc1ccc(C(F)(F)F)cc1)O2	SIRT5 inh 15.2
COCCN(C[C@@H]1[C@@H](c2ccccc2)[C@@H](CO)N1C(C)=O)C(=O)c1ccncc1	none
C[C@@H]1CN([C@@H](C)CO)C(=O)Cc2cc(NC(=O)Nc3ccc(F)cc3)ccc2O[C@@H]1CN(C)Cc1ccc(C(=O)O)cc1	E-selectin induc 80, DENV2 CPE rescue inconclusive
CCC/C(=C1/c2ccccc2C(=O)N1c1ccccc1)c1ccc2c(c1)OCCO2	none
Cc1nc(C)c(CCNC(=O)c2ccccc2Br)s1	none (no result: E-selectin induc, SIRT5 inh, DENV2 CPE rescue, ERAP1 HTS inh)
CN[C@H]1C[C@H]2c3[nH]c4ccccc4c3CCN2C(=O)[C@H]1[C@H](C)O	DENV2 CPE rescue 24
O=C(c1ccccc1F)N1CC2(C1)[C@@H](c1ccccc1)[C@H](CO)N2CC1CC1	DENV2 CPE rescue 30 (no result: PglD inh)
Cc1ccccc1-c1ccc2c(c1)[C@@H]1C[C@H](N(C)S(=O)(=O)c3ccc(Cl)cc3)[C@H]([C@H](C)O)CN1CC2	none (no result: PglD inh)
CC(=O)C1=C(C)NC(SCC(N)=O)=C(C#N)C1c1sccc1C (stereo unspecified)	none (no result: E-selectin induc)
COc1ccc2c(CN3CCCC3)cc(=O)oc2c1	SIRT5 inh 19
O=C(C[C@H]1CC[C@H]2[C@@H](COC[C@@H](O)CN2Cc2cccc(Cl)c2)O1)N1CCCCC1	SIRT5 inh 19
C[C@H](CO)N1C[C@H](C)[C@@H](CN(C)C(=O)Nc2ccc3c(c2)OCO3)Oc2ccc(NC(=O)C3CC3)cc2CC1=O	DENV2 CPE rescue 54.3
COc1ccc(-c2ccc([C@H]3[C@@H](C#N)N(C(=O)C4CC4)[C@@H]3CO)cc2)cc1	DENV2 CPE rescue 56
Cc1ccc(NCCCCO)cc1C	E-selectin induc 142
Cc1ccc2oc(C(=O)N(Cc3ccncc3)CC3CCCO3)c(C)c2c1 (stereo unspecified)	DENV2 CPE rescue 47
COc1cccc(/C=C/C(=O)OCC(=O)Nc2ccccc2Sc2ccccc2)c1	none (no result: E-selectin induc, PglD inh)
CCOC(=O)C(NC(=O)Nc1ccc(Cl)cn1)(Oc1ccc(F)cc1)C(F)(F)F (stereo unspecified)	DENV2 CPE rescue 78 (no result: E-selectin induc)
COc1ccc(CNC(=O)CCNC(=O)c2ccco2)cc1OC	DENV2 CPE rescue 39
COc1ccccc1N1CCN(C2CCCN(C(=O)c3cccc(-c4ccco4)c3)C2)CC1 (stereo unspecified)	DENV2 CPE rescue 44.0
C[C@@H]1CN([C@@H](C)CO)C(=O)c2cccc(NC(=O)c3ccncc3)c2O[C@H]1CN(C)Cc1ccccc1	SIRT5 inh 23.4
C[C@H]1CN([C@@H](C)CO)C(=O)c2cc(NC(=O)C3CCCCC3)ccc2O[C@H]1CN(C)Cc1ccc(C(=O)Nc2ccccc2N)cc1	E-selectin induc 29.2
COc1ccc(NC(=O)N(C)C[C@H]2Oc3c(NS(=O)(=O)c4ccc(Cl)cc4)cccc3C(=O)N([C@@H](C)CO)C[C@H]2C)cc1	DENV2 CPE rescue inconclusive
CN1c2ccc(C#Cc3cccnc3)cc2[C@@H]2[C@@H](CCN2C(=O)C2CCC2)[C@H]1CO	E-selectin induc 63.5 (no result: PglD inh)
COc1ccc(C=NCCC2(O)CC(C)N(C)CC2C)cc1 (stereo unspecified)	none (no result: E-selectin induc, SIRT5 inh, DENV2 CPE rescue, ERAP1 HTS inh)
CCN(CC)S(=O)(=O)c1ccc(N2CCOCC2)c(NC(=O)c2cccc3c(=O)c(C)c(-c4ccccc4)oc23)c1	none (no result: ERAP1 HTS inh)
C[C@@H]1CN([C@H](C)CO)C(=O)Cc2cc(NS(=O)(=O)c3ccc(F)cc3)ccc2O[C@@H]1CN(C)C(=O)NC1CCCCC1	none
O=C(C1=NN[C@@H]2C(=O)N(c3cccc(C(F)(F)F)c3)C(=O)[C@H]12)c1ccc2ccccc2n1	none (no result: SIRT5 inh, PglD inh, DENV2 CPE rescue, ERAP1 HTS inh)
